Test results as given in ChEMBL document CHEMBL4350960, “Structural Basis for E. coli Penicillin Binding Protein (PBP) 2 Inhibition, a Platform for Drug Design” (J Med Chem, 2019).
Converted amounts (≈) assume the structure as drawn. The source made the active and inactive calls. The rule behind the calls is not given here.

Experiments:
Escherichia coli [1] = test: Inhibition of Escherichia coli PBP3
[2] = molecular target: T1, Penicillin-binding protein 1B (Escherichia coli K-12) (UniProt P02919); test: Inhibition of Escherichia coli PBP1b
T1 sequence (whole entry): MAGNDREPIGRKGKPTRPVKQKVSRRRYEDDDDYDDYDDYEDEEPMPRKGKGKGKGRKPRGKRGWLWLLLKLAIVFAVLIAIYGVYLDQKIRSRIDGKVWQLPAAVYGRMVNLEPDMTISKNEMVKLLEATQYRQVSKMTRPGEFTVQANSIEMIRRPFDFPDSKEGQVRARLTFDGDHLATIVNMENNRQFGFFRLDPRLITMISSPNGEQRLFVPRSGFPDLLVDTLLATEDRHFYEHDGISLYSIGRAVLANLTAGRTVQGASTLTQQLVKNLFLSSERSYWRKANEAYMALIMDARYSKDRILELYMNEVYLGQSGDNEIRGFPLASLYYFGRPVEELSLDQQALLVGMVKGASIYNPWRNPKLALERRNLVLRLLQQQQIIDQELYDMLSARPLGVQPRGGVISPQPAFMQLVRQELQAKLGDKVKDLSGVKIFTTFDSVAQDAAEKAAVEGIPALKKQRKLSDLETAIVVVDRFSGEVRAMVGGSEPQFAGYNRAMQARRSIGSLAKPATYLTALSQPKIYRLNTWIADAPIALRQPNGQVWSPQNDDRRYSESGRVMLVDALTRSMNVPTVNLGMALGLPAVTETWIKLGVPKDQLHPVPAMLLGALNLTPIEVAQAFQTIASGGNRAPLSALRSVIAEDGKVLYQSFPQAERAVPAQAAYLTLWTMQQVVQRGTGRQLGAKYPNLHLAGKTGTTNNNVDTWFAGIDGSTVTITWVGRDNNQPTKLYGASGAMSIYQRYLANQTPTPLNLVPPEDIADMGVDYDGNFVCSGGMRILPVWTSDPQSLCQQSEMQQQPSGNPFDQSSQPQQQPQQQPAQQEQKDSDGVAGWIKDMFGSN

Pseudomonas aeruginosa [3] = test: Antibacterial activity against Pseudomonas aeruginosa UFR49 measured after 16 to 20 hrs by broth microdilution method; assay type: functional
[4] = molecular target: T2, Penicillin-binding protein 1A (Escherichia coli K-12) (UniProt P02918); test: Inhibition of Escherichia coli PBP1a
T2 sequence (whole entry): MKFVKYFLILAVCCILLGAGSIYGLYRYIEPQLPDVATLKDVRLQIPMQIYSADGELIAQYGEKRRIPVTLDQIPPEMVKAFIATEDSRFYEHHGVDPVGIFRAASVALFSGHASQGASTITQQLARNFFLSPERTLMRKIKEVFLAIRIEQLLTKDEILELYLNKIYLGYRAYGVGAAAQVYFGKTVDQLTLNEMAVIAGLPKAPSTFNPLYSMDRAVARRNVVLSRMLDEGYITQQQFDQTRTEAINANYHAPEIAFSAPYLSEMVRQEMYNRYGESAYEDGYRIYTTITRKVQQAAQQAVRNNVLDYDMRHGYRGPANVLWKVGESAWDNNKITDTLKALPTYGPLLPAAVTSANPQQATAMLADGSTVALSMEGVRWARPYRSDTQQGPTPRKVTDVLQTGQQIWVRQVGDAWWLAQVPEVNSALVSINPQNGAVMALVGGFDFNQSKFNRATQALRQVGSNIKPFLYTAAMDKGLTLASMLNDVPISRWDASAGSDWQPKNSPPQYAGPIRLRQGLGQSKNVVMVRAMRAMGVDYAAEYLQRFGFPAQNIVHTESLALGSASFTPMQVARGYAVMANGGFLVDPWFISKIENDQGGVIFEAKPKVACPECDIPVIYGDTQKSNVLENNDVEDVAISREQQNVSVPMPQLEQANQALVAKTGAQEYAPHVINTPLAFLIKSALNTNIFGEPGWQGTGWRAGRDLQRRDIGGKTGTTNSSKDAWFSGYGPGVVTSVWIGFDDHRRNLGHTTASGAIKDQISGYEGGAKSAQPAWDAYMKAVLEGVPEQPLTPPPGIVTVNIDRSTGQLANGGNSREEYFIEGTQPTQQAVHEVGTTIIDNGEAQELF

[5] = molecular target: T3, Peptidoglycan D,D-transpeptidase MrdA (Escherichia coli K-12) (UniProt P0AD65); test: (§1) Inhibition of bocillin-FL binding to Escherichia coli K12 NusA-fused/His6-tagged PBP2 (57 to 615 residues) expressed in Escherichia coli BL21(DE3) preincubated for 30 mins followed by bocillin-FL addition by RT-fluorescence anisotropy method
T3 sequence (whole entry): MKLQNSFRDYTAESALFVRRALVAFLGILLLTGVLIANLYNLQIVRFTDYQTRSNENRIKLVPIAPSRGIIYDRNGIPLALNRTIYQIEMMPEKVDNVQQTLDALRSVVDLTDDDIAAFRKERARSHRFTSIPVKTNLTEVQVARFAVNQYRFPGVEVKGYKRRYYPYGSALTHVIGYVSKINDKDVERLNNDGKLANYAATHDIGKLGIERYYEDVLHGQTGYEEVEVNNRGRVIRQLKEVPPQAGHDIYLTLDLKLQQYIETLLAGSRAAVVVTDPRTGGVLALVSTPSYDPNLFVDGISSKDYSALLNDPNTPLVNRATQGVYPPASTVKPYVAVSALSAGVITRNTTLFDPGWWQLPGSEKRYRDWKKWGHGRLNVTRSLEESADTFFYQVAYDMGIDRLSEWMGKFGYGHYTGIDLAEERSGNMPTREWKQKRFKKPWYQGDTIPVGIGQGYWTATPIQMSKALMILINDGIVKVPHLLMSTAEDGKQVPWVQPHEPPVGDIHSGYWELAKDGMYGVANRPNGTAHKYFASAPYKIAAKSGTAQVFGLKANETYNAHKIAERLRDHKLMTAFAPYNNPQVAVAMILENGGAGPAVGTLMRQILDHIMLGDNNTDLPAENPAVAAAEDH

[6] = molecular target: T4, Peptidoglycan D,D-transpeptidase MrdA (Escherichia coli K-12, UniProt P0AD65); test: as §1
T4 sequence (P0AD65 whole entry): T3 sequence (whole entry)

Escherichia coli [7] = test: Antibacterial activity against Escherichia coli UFR39 measured after 16 to 20 hrs by broth microdilution method; assay type: functional
Procedure, shortened: (§2)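 Broth microdilution MICs following CLSI M7-A7, run against genotyped carbapenem-resistant E. coli and P. aeruginosa strains.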

[8] = molecular target: Penicillin-binding protein 3 (Pseudomonas aeruginosa) (UniProt Q51504); test: Inhibition of Pseudomonas aeruginosa PBP3 up to 200 uM
[9] = molecular target: T5, Penicillin-binding protein 1B (Pseudomonas aeruginosa) (UniProt Q9X6W0); test: Inhibition of Pseudomonas aeruginosa PBP1b up to 200 uM
T5 sequence (whole entry): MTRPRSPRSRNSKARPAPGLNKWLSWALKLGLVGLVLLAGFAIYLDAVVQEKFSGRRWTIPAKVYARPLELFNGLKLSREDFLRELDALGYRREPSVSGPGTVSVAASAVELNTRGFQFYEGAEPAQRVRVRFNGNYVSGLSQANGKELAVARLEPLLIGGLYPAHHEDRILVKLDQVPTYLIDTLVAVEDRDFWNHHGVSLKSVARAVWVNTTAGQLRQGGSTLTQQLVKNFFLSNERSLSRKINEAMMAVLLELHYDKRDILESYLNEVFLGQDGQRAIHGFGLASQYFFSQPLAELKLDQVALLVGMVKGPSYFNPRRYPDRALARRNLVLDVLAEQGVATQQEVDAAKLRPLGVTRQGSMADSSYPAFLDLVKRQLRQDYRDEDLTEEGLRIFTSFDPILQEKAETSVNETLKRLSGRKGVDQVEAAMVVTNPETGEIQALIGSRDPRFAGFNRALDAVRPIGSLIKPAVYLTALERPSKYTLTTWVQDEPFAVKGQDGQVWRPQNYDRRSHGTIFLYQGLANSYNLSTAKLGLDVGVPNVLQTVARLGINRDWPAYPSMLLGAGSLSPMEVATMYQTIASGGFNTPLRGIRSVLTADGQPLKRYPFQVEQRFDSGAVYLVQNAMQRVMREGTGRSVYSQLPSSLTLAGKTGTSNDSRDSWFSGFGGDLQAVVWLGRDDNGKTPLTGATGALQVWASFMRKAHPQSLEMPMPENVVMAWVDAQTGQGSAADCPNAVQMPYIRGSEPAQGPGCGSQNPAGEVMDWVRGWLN

Bacteria [10] = test: Inhibition of bacterial beta-lactamase KPC-2
[11] = molecular target: Penicillin-binding protein 1A (Pseudomonas aeruginosa PAO1) (UniProt Q07806); test: Inhibition of Pseudomonas aeruginosa PBP1a up to 200 uM
Pseudomonas aeruginosa [12] = test: Antibacterial activity against Pseudomonas aeruginosa clinical isolates measured after 16 to 20 hrs by broth microdilution method; assay type: functional; procedure, shortened: as §2
Bacteria [13] = test: Inhibition of bacterial OXA-48
Bacteria [14] = test: Inhibition of bacterial beta-lactamase SHV-1
[15] = molecular target: T2, Penicillin-binding protein 1A (Escherichia coli K-12); test: Inhibition of Escherichia coli PBP1a up to 200 uM
[16] = molecular target: T3, Peptidoglycan D,D-transpeptidase MrdA (Escherichia coli K-12); test: Binding affinity to Escherichia coli K12 NusA-fused/His6-tagged PBP2 (57 to 615 residues) expressed in Escherichia coli BL21(DE3) assessed as melting temperature at protein to compound ratio of 1:10 measured after 30 mins using SYPRO orange dye by RT-PCR-based fluorescence assay (reference value: 47 +/- 0.5 degC)
Procedure, shortened: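 Thermal unfolding was monitored with SYPRO Orange dye in a real-time PCR instrument, at a protein/ligand ratio of 1/10. Tm was taken at the inflexion point of the denaturation curve and reported ±0.5 °C.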

[17] = molecular target: Beta-lactamase TEM (Bacteria) (UniProt P62593); test: Inhibition of bacterial beta-lactamase TEM-1
Escherichia coli [18] = test: Inhibition of Escherichia coli PBP3 up to 200 uM
Escherichia coli [19] = test: Antibacterial activity against Escherichia coli clinical isolates measured after 16 to 20 hrs by broth microdilution method; assay type: functional; procedure, shortened: as §2
Bacteria [20] = test: Inhibition of bacterial OXA-15
Bacteria [21] = test: Inhibition of bacterial CMY-37
[22] = molecular target: T1, Penicillin-binding protein 1B (Escherichia coli K-12); test: Inhibition of Escherichia coli PBP1b up to 200 uM
Bacteria [23] = test: Inhibition of bacterial beta-lactamase CTX-M-15
Enterobacter cloacae = test: Inhibition of Enterobacter cloacae P99 AmpC

Penicillin-binding protein 1A (Pseudomonas aeruginosa PAO1), sequence (Q07806 whole entry): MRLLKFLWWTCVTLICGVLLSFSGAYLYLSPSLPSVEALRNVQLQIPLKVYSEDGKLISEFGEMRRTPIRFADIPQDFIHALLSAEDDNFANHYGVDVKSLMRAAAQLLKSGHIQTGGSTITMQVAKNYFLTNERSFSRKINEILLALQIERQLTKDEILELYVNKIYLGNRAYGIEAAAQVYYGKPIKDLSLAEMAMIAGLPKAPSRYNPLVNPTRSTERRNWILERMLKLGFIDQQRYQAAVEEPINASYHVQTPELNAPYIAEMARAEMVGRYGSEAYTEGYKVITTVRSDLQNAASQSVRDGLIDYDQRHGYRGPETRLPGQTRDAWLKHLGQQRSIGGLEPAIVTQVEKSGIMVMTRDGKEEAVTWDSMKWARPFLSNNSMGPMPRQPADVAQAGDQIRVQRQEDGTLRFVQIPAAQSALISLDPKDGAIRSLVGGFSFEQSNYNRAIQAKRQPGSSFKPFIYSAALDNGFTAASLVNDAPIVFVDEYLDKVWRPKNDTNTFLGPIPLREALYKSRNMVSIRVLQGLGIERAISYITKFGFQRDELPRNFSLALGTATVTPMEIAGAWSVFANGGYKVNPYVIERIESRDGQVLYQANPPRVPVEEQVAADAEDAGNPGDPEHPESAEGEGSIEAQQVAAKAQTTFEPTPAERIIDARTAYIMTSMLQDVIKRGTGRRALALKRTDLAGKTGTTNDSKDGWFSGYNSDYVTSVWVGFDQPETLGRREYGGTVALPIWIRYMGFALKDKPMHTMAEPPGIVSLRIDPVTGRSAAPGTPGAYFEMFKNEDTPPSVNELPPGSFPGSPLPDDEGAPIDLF
Beta-lactamase TEM (Bacteria), sequence (P62593 whole entry): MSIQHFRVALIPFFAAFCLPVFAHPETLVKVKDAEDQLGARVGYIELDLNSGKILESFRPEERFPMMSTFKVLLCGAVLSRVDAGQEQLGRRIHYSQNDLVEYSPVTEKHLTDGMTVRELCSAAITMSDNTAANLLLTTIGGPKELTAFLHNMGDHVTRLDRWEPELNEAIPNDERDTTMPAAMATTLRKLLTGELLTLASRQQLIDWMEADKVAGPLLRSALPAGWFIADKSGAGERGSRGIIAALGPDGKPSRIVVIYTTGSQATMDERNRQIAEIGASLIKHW
Penicillin-binding protein 3 (Pseudomonas aeruginosa), sequence (Q51504 as listed by the source): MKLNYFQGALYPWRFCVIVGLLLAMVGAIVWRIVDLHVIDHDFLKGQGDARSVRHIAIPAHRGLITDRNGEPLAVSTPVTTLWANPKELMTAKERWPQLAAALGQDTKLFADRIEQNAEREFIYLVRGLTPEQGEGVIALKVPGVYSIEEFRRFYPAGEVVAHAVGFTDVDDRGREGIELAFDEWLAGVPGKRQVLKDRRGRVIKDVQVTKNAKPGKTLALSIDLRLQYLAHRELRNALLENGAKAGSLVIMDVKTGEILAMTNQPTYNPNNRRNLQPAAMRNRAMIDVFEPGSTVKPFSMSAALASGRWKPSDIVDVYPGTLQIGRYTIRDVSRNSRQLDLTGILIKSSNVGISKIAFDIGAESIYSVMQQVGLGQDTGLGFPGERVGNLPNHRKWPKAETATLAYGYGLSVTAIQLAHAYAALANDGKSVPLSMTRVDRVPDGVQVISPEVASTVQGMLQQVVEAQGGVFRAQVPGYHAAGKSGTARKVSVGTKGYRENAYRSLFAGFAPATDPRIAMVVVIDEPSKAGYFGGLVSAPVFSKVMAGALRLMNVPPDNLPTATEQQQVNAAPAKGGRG

SMILES	inhibition (Escherichia coli [1])	inhibition [2]	MIC (Pseudomonas aeruginosa [3]) [µg/mL]	inhibition [4]	IC50 [6] [nM]	MIC (Escherichia coli [7]) [µg/mL]	MIC50 (Pseudomonas aeruginosa [12]) [µg/mL]	MIC90 (Pseudomonas aeruginosa [12]) [µg/mL]	MIC50 (Escherichia coli [19]) [µg/mL]	MIC90 (Escherichia coli [19]) [µg/mL]	further results
O=C1N2CCCC(C2)N1OS(=O)(=O)[O-].[Na+] (stereo not drawn)	inactive	inactive	> 32	inactive	> 200000	> 32	–	–	–	–	–
O=C1N2CC=C(c3cccnc3)C(C2)N1OS(=O)(=O)[O-].[Na+] (stereo not drawn)	inactive	inactive	> 32	inactive	–	–	–	–	–	–	inhibition [5]: Active
NC(=O)[C@@H]1CC[C@@H]2CN1C(=O)N2OS(=O)(=O)[O-].[Na+] [AVIBACTAM SODIUM]	–	–	> 32	–	590	16 to 32	> 32	> 32	32	> 32	–
CC(C)(O/N=C(\C(=O)N[C@@H]1C(=O)N2C(C(=O)[O-])=C(C[n+]3ccccc3)CS[C@H]12)c1csc(N)n1)C(=O)O [CEFTAZIDIME]	–	–	64 (≈ 117 µM)	–	–	> 256	> 32	> 32	> 32	> 32	–
C[C@@H](O)[C@H]1C(=O)N2C(C(=O)O)=C(S[C@@H]3CN[C@H](C(=O)N(C)C)C3)[C@H](C)[C@H]12 [MEROPENEM]	–	–	–	–	–	128 (≈ 334 µM)	8 (≈ 20.9 µM)	> 32	0.5 (≈ 1.3 µM)	> 32	–
O=C(NNC(=O)[C@@H]1CC[C@@H]2CN1C(=O)N2OS(=O)(=O)O)[C@@H]1CCCNC1 [ZIDEBACTAM]	–	–	–	–	–	–	8 (≈ 20.4 µM)	16 (≈ 40.9 µM)	32 (≈ 81.8 µM)	> 32	–

More lines, main results first:

inhibition (Escherichia coli [1])	inhibition [2]	MIC (Pseudomonas aeruginosa [3]) [µg/mL]	inhibition [4]	IC50 [6] [nM]	MIC (Escherichia coli [7]) [µg/mL]	MIC50 (Pseudomonas aeruginosa [12]) [µg/mL]	MIC90 (Pseudomonas aeruginosa [12]) [µg/mL]	MIC50 (Escherichia coli [19]) [µg/mL]	MIC90 (Escherichia coli [19]) [µg/mL]	SMILES	further results
inactive	inactive	> 32	inactive	–	–	–	–	–	–	O=C1N2CC=C(c3ccncc3)C(C2)N1OS(=O)(=O)[O-].[Na+] (stereo not drawn)	inhibition [5]: Active
inactive	inactive	> 32	inactive	–	–	–	–	–	–	O=C1N2CC=C(c3ccccn3)C(C2)N1OS(=O)(=O)[O-].[Na+] (stereo not drawn)	inhibition [5]: Active
–	–	> 32	–	–	–	–	–	–	–	O=C1N2CC=C(c3ncco3)C(C2)N1OS(=O)(=O)[O-].[Na+] (stereo not drawn)	–
–	–	> 32	–	17	–	–	–	–	–	O=C1N2CC=C(c3cnoc3)C(C2)N1OS(=O)(=O)[O-].[Na+] (stereo not drawn)	–
inactive	inactive	> 32	inactive	25	4	–	–	–	–	O=C1N2CC=C(c3cnco3)C(C2)N1OS(=O)(=O)[O-].[Na+] (stereo not drawn)	–
inactive	inactive	> 32	inactive	570	16	–	–	–	–	O=C1N2CC=CC(C2)N1OS(=O)(=O)[O-].[Na+] (stereo not drawn)	–
inactive	inactive	2 (≈ 6.32 µM)	inactive	10	0.016 (≈ 0.0506 µM)	1 (≈ 3.16 µM)	16 (≈ 50.6 µM)	0.031 (≈ 0.098 µM)	> 32	NC[C@@H]1C=C(c2cnco2)[C@@H]2CN1C(=O)N2OS(=O)(=O)O (relative stereo)	inhibition [8]: inactive; inhibition [9]: inactive; inhibition (Bacteria [10]): Active; inhibition [11]: inactive; inhibition (Bacteria [13]): Active; inhibition (Bacteria [14]): Active; inhibition [15]: inactive; Tm [16]: 55.5 °C; inhibition [17]: Active; inhibition (Escherichia coli [18]): inactive; inhibition (Bacteria [20]): Active; inhibition (Bacteria [21]): Active; inhibition [22]: inactive; inhibition (Bacteria [23]): Active; inhibition (Enterobacter cloacae): Active
